Experimental data pooled from the literature.
Lines come from different studies, so protocols differ.
Read-out: microbial growth

`CCCCCCC/C=C/C(=O)N1C(=O)/C(=C(\O)c2ccncc2)C(=O)C1CC(C)C` (stereo not drawn) has an MIC of 200 µg/mL (Stenotrophomonas maltophilia; ATCC13637).
`CC(C)Oc1c(NC(=O)c2ccc(NC(=O)[C@H](CC(N)=O)NC(=O)c3ccc(NC(=O)c4ccc(C#N)s4)cc3)cc2)ccc(C(=O)Nc2ccc(C(=O)O)cc2)c1O` gave an MIC of 0.25 µg/mL (Klebsiella aerogenes; DSM30053).
The MIC of `CCCCCCC/C=C/C(=O)N1C(=O)/C(=C(/C)O)C(=O)C1CCCCN` (stereo not drawn) is reported as > 200 µg/mL (Stenotrophomonas maltophilia; ATCC13637).
The MIC of `O=C1NC(=S)S/C1=C\c1ccc(-c2ccc(N(c3ccccc3)c3ccccc3)cc2)cc1` is reported as 1000 µg/mL (Streptococcus mutans; broth dilution; ATCC25175).
For `CCCCCCC/C=C/C(=O)N1C(=O)/C(=C(/C)O)C(=O)C1CO` (stereo not drawn), the MIC was > 200 µg/mL (Stenotrophomonas maltophilia; ATCC13637).
With `O=C(Nc1ccc2c(c1)OC(F)(F)O2)Nc1ccc(Cl)c(C(F)(F)F)c1` the MIC was > 100 µM (Klebsiella aerogenes; DSM30053).
`CC(C)Oc1c(NC(=O)c2ccc(NC(=O)[C@H](CC(N)=O)NC(=O)c3ccc(NC(=O)c4ccc(C#N)cn4)cc3)cc2)ccc(C(=O)Nc2ccc(C(=O)O)cc2)c1O` has an MIC of 0.25 µg/mL (Klebsiella aerogenes; DSM30053).
`CCCCCCC/C=C/C(=O)N1CC(=O)/C(=C(\C)O)C1=O` has an MIC of 100 µg/mL (Stenotrophomonas maltophilia; ATCC13637).
`CCc1cc(Nc2cc(=O)n(CCCCO)c(=O)[nH]2)ccc1C` gave an MIC of > 32 µg/mL (Bifidobacterium; agar dilution; 48 h).
The MIC of `O=C1NC(=S)S/C1=C\c1c2ccccc2c(-c2ccc(N(c3ccccc3)c3ccccc3)cc2)c2ccccc12` is reported as > 1000 µg/mL (Streptococcus pyogenes; broth dilution; ATCC19615).
`CCCCCCC/C=C/C(=O)N1C(=O)/C(=C(\O)CCCC)C(=O)C1CC(C)C` (stereo not drawn) gave an MIC of > 200 µg/mL (Stenotrophomonas maltophilia; ATCC13637).
With `O=C1NC(=S)S/C1=C\c1ccc(-c2ccc(N(c3ccccc3)c3ccccc3)cc2)c2ccccc12` the MIC was 1000 µg/mL (Streptococcus mutans; broth dilution; ATCC25175).
With `CO[C@@H](C(N)=O)[C@H](NC(=O)c1ccc(NC(=O)c2ccc(C#N)cc2)cc1)C(=O)Nc1ccc(C(=O)Nc2ccc(C(=O)Nc3ccc(C(=O)O)cc3)c(O)c2OC(C)C)cc1` the MIC was 2 µg/mL (Klebsiella aerogenes; DSM30053).
`O=C1NC(=S)N/C1=C\c1c2ccccc2c(-c2ccc(N(c3ccccc3)c3ccccc3)cc2)c2ccccc12` gave an MIC of > 1000 µg/mL (Streptococcus mutans; broth dilution; ATCC25175).
The MIC of `O=c1[nH]c(NCc2ccc(Cl)c(Cl)c2)nc2ncn(CCCCCN3CCOCC3)c12` is reported as > 32 µg/mL (Bifidobacterium; agar dilution; 48 h).
